Measured values reported in ChEMBL document CHEMBL2440012, “Design, synthesis and anticonvulsant properties of new N-Mannich bases derived from 3-phenylpyrrolidine-2,5-diones” (Bioorg Med Chem, 2013).
The source made the active and inactive calls. The calls are words filed in the database; no cut-off is given here.

Columns and labels:
Mus musculus [1] = test: Neurotoxicity in ip dosed albino CF1 mouse assessed as time to peak effect by rotorod test; format: toxicity, organism-based; conditions: in vivo
Mus musculus [2] = test: Anticonvulsant activity against 6 Hz psychomotor seizure in ip dosed albino CF1 mouse by minimal clonic seizure test; format: functional
Mus musculus [3] = test: Anticonvulsant activity against 6 Hz psychomotor seizure in ip dosed albino CF1 mouse assessed as time to peak effect by minimal clonic seizure test; format: functional
Mus musculus [4] = test: Anticonvulsant activity in albino CF1 mouse assessed as assessed as protection against 6 Hz psychomotor seizure at 100 mg/kg, ip after 4 hrs by minimal clonic seizure test; format: functional; conditions: route intraperitoneal
Outline: (§1)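 Male CF-1 mice, groups of four, dosed ip in 0.5% methylcellulose/water suspension, then challenged by 6-Hz corneal stimulation at 32 mA (0.2 ms pulses, 3 s, constant current) at 0.25, 0.5, 1, 2 or 4 h; count of mice out of four protected from stunned posture/clonic seizure.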

Mus musculus [5] = test: Anticonvulsant activity in albino CF1 mouse assessed as assessed as protection against 6 Hz psychomotor seizure at 100 mg/kg, ip after 2 hrs by minimal clonic seizure test; format: functional; conditions: route intraperitoneal; outline: as §1
Mus musculus [6] = test: Anticonvulsant activity in albino CF1 mouse assessed as assessed as protection against 6 Hz psychomotor seizure at 100 mg/kg, ip after 1 hr by minimal clonic seizure test; format: functional; conditions: route intraperitoneal; outline: as §1
Mus musculus [7] = test: Anticonvulsant activity in albino CF1 mouse assessed as assessed as protection against 6 Hz psychomotor seizure at 100 mg/kg, ip after 0.25 hr by minimal clonic seizure test; format: functional; conditions: route intraperitoneal; outline: as §1
Rattus norvegicus [8] = test: Anticonvulsant activity in albino Sprague-Dawley rat assessed as protection against maximal electroshock-induced seizures at 30 mg/kg, po measured after 4 hrs; format: functional
Outline: (§2)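 Male Sprague-Dawley rats, four per group, dosed p.o. at 30 mg/kg in 0.5% methylcellulose/water suspension; MES test at 0.25, 0.5, 1, 2 and 4 h, motor impairment examined in parallel; number of rats out of four protected.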

Rattus norvegicus [9] = test: Anticonvulsant activity in albino Sprague-Dawley rat assessed as protection against maximal electroshock-induced seizures at 30 mg/kg, po measured after 2 hrs; format: functional; outline: as §2
Rattus norvegicus [10] = test: Anticonvulsant activity in albino Sprague-Dawley rat assessed as protection against maximal electroshock-induced seizures at 30 mg/kg, po measured after 1 hr; format: functional; outline: as §2
Rattus norvegicus [11] = test: Anticonvulsant activity in albino Sprague-Dawley rat assessed as protection against maximal electroshock-induced seizures at 30 mg/kg, po measured after 0.5 hr; format: functional; outline: as §2
Rattus norvegicus [12] = test: Anticonvulsant activity in albino Sprague-Dawley rat assessed as protection against maximal electroshock-induced seizures at 30 mg/kg, po measured after 0.25 hr; format: functional; outline: as §2
Mus musculus [13] = test: Neurotoxicity in albino CF1 mouse assessed as minimum motor impairment at 300 mg/kg, ip measured after 4 hrs by rotorod test; format: toxicity, organism-based; design: dose 300 mg/kg, route intraperitoneal; conditions: in vivo
Outline: (§3)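 Male CF-1 mice given ip suspension in 0.5% methylcellulose/water at 30, 100 and 300 mg/kg; MES, scPTZ (pentylenetetrazole 85 mg/kg sc, CD97 dose for clonic seizures ≥5 s) and rotarod (inability to hold balance 1 min in each of three trials) assessed at 0.5 and 4 h; value is minimum dose active in half or more animals.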

Mus musculus [14] = test: Neurotoxicity in albino CF1 mouse assessed as minimum motor impairment at 300 mg/kg, ip measured after 0.5 hr by rotorod test; format: toxicity, organism-based; design: dose 300 mg/kg, route intraperitoneal; conditions: in vivo; outline: as §3
Mus musculus [15] = test: Anticonvulsant activity in albino CF1 mouse assessed as protection against subcutaneous pentylenetetrazole-induced convulsion at 300 mg/kg, ip measured after 4 hrs; format: functional, organism-based; design: dose 300 mg/kg; outline: as §3
Mus musculus [16] = test: Anticonvulsant activity in albino CF1 mouse assessed as protection against subcutaneous pentylenetetrazole-induced convulsion at 300 mg/kg, ip measured after 0.5 hrs; format: functional, organism-based; design: dose 300 mg/kg; outline: as §3
Mus musculus [17] = test: Anticonvulsant activity in albino CF1 mouse assessed as protection against maximal electroshock-induced seizures at 300 mg/kg, ip measured after 0.5 hr; format: functional, organism-based; design: dose 300 mg/kg; outline: as §3
Mus musculus [18] = test: Anticonvulsant activity in albino CF1 mouse assessed as protection against maximal electroshock-induced seizures at 300 mg/kg, ip measured after 4 hrs; format: functional, organism-based; design: dose 300 mg/kg; outline: as §3
Mus musculus [19] = test: Anticonvulsant activity in albino CF1 mouse assessed as assessed as protection against 6 Hz psychomotor seizure at 100 mg/kg, ip after 0.5 hr by minimal clonic seizure test; format: functional; conditions: route intraperitoneal; outline: as §1
Mus musculus [20] = test: Anticonvulsant activity in ip dosed albino CF1 mouse assessed as protection against maximal electroshock-induced seizures in half or more animals measured after 0.5 hr; format: functional; conditions: read-out: MED; outline: as §3
Mus musculus [21] = test: Anticonvulsant activity in ip dosed albino CF1 mouse assessed as protection against maximal electroshock-induced seizures in half or more animals measured after 4 hrs; format: functional; conditions: read-out: MED; outline: as §3
Rattus norvegicus [22] = test: Neurotoxicity in po dosed albino Sprague-Dawley rat assessed as time to peak effect by rotorod test; format: toxicity, organism-based; conditions: in vivo
Rattus norvegicus [23] = test: Anticonvulsant activity against […] subcutaneous pentylenetetrazole-induced convulsion in po dosed albino Sprague-Dawley rat assessed as time to peak effect; format: functional
Rattus norvegicus [24] = test: Anticonvulsant activity against maximal electroshock-induced seizures in po dosed albino Sprague-Dawley rat assessed as time to peak effect; format: functional
Rattus norvegicus [25] = test: Protection index, ratio of TD50 for neurotoxicity in po dosed albino Sprague-Dawley rat by rotorod test to ED50 for anticonvulsant activity in po dosed albino Sprague-Dawley rat by scPTZ test; format: functional
Outline: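 Male Sprague-Dawley rats, compound suspended in 0.5% methylcellulose/water and given orally; tested at the time of peak effect. scPTZ: 70 mg/kg pentylenetetrazole sc; the end-point is clonic seizures lasting at least 5 s. Rotarod: motor impairment is failure to keep balance for 1 min in each of three trials. Groups of at least eight rats received several doses until at least three points fell within 10–90% effect. ED50, TD50 and 95% confidence intervals were derived by regression; PI = TD50/ED50.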

[26] = Neurotoxicity in po dosed albino Sprague-Dawley rat assessed as minimum motor impairment by rotorod test; format: toxicity, organism-based; conditions: in vivo
Rattus norvegicus [27] = test: Anticonvulsant activity in po dosed albino Sprague-Dawley rat assessed as protection against maximal electroshock-induced seizures; format: functional
Mus musculus [28] = test: Anticonvulsant activity in ip dosed albino CF1 mouse assessed as protection against subcutaneous pentylenetetrazole-induced convulsion in half or more animals measured after 4 hrs; format: functional; conditions: albino CF1, 4 h, read-out: MED; outline: as §3
Mus musculus [29] = test: Anticonvulsant activity in ip dosed albino CF1 mouse assessed as protection against subcutaneous pentylenetetrazole-induced convulsion in half or more animals measured after 0.5 hr; format: functional; conditions: albino CF1, 0.5 h, read-out: MED; outline: as §3
Rattus norvegicus [30] = test: Anticonvulsant activity in po dosed albino Sprague-Dawley rat assessed as protection against subcutaneous pentylenetetrazole-induced convulsion; format: functional
[31] = Neurotoxicity in ip dosed albino CF1 mouse by rotorod test; format: toxicity, organism-based; conditions: in vivo

`O=C1CC(c2ccccc2)C(=O)N1CN1CCN(c2ncccn2)CC1` (racemic) gave a Time (Mus musculus [1]) of 1 h, an ED50 (Mus musculus [2]) of 103 mg/kg and a Time (Mus musculus [3]) of 1 h. For the same compound, the Activity (Mus musculus [4]) was 0%, the Activity (Mus musculus [5]) was 50% and the Activity (Mus musculus [6]) was 50%. For the same compound, the Activity (Mus musculus [7]) was 75%, the Activity (Rattus norvegicus [8]) was “inactive” and the Activity (Rattus norvegicus [9]) was “inactive”. For the same compound, the Activity (Rattus norvegicus [10]) was “inactive”, the Activity (Rattus norvegicus [11]) was “inactive” and the Activity (Rattus norvegicus [12]) was “inactive”. For the same compound, the Activity (Mus musculus [13]) was “Non-toxic”, the Activity (Mus musculus [14]) was “Non-toxic” and the Activity (Mus musculus [15]) was “inactive”. For the same compound, the Activity (Mus musculus [16]) was “inactive”, the Activity (Mus musculus [17]) was “inactive” and the Activity (Mus musculus [18]) was “inactive”. For the same compound, the Activity (Mus musculus [19]) was 50%.

In the case of `O=C1CC(c2ccccc2)C(=O)N1CN1CCC(Cc2ccccc2)CC1` (racemic), the Activity (Mus musculus [4]) is reported as 0%, the Activity (Mus musculus [5]) is reported as 25% and the Activity (Mus musculus [6]) is reported as 25%. For the same compound, the Activity (Mus musculus [7]) was 0%, the Activity (Mus musculus [13]) was “Non-toxic” and the Activity (Mus musculus [14]) was “Non-toxic”. The Activity (Mus musculus [15]) was “inactive”, the Activity (Mus musculus [16]) was “inactive” and the minimal effective dose (Mus musculus [20]) was 100 mg/kg. For the same compound, the minimal effective dose (Mus musculus [21]) was 300 mg/kg and the Activity (Mus musculus [19]) was 0%.

Compound `CCC1(C)CC(=O)NC1=O` (centres undefined) [ETHOSUXIMIDE] has a Time (Rattus norvegicus [22]) of 1 h, a Time (Rattus norvegicus [23]) of 1 h and a Time (Rattus norvegicus [24]) of 1 h. The “Ratio TD50/ED50” value (Rattus norvegicus [25]) was greater than 2.99, the TD50 [26] was greater than 500 mg/kg and the ED50 (Rattus norvegicus [27]) was greater than 500 mg/kg. The Activity (Mus musculus [13]) was “Non-toxic”, the Activity (Mus musculus [14]) was “Non-toxic” and the minimal effective dose (Mus musculus [28]) was 300 mg/kg. The minimal effective dose (Mus musculus [29]) was 100 mg/kg, the Activity (Mus musculus [17]) was “inactive” and the Activity (Mus musculus [18]) was “inactive”.

`CCCC(CCC)C(=O)O` [VALPROIC ACID] showed a Time (Rattus norvegicus [22]) of 1 h, a Time (Rattus norvegicus [23]) of 1 h and a Time (Rattus norvegicus [24]) of 1 h. For the same compound, the ED50 (Rattus norvegicus [30]) was 646 mg/kg.

`CC[C@@H](C(N)=O)N1CCCC1=O` showed a TD50 [31] greater than 500 mg/kg, a Time (Mus musculus [1]) of 1 h and a Time (Mus musculus [3]) of 1 h.
